Assay results: ChEMBL document CHEMBL1136729, “Synthesis of 3'- and 5'-nitrooxy pyrimidine nucleoside nitrate esters: "nitric oxide donor" agents for evaluation as anticancer and antiviral agents” (J Med Chem, 2003)
Converted amounts (≈) assume the structure as drawn.

What was measured:
[1] = (§1) In vitro cell cytotoxicity against EMT-6 cell lines; format: functional; settings: Mus musculus, EMT6
Method in brief: (§2)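 MTT assay. KBALB, KBALB-STK, 143B and 143B-LTK cells were grown in DMEM with 10% FBS; EMT-6 cells in Waymouth medium with 12.5% FBS. Cells were seeded at 8 × 10² per well and grown 24 h. Compound in DMEM was added for 3 days at 37 °C in 5% CO2, followed by MTT for 4 h, DMSO solubilisation and blank-corrected A540. CC50 is the concentration cutting A540 to 50% of control, mean of n = 6.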

KBALB cell line = assay: In vitro cell cytotoxicity against KBALB cell line (transformed fibroblast sarcoma cell line); format: functional; settings: Mus musculus; method in brief: as §2
KBALB-STK = assay: In vitro cell cytotoxicity against KBALB-STK cell lines expressed in HSV-1 TK; format: functional; settings: Mus musculus; method in brief: as §2
143B [2] = assay: In vitro cell cytotoxicity against 143-B cell lines (Human osteosarcoma cell line); format: functional; method in brief: as §2
143B [3] = assay: In vitro cell cytotoxicity against 143B-LTK cell lines expressed in HSV-1 TK; format: functional; settings: Homo sapiens; method in brief: as §2
EMT6 = assay: as §1; format: functional; settings: Mus musculus; method in brief: as §2
Human alphaherpesvirus 1 [4] = assay: (§3) Inhibitory activity against herpes simplex virus […]; format: functional, organism-based
Human alphaherpesvirus 2 [5] = assay: as §3; format: functional, organism-based
[6] = Compound was tested for in vitro nitric oxide release in the presence of 18 mM L-cysteine at 1 h; format: functional
Method in brief: (§4)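 Compound (2 mM stock in 0.1 M phosphate buffer pH 7.4) was mixed 1:1 with freshly made 36 mM L-cysteine in the same buffer and incubated at 37 °C for 1 or 16 h without air. The mixture was exposed to air for 10 min, then Griess reagent was added. A540 was read after 10 min. Nitrite was calculated from a 0–60 μM sodium nitrite standard curve, n = 3.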

[7] = Compound was tested for in vitro nitric oxide release in the presence of 18 mM L-cysteine at 16 h; format: functional; method in brief: as §4
Monkey = assay: (§5) Antiviral activity against Punta toro virus in vero cell cultures; format: functional, organism-based, Chlorocebus sabaeus; settings: Cercopithecidae
Rattus norvegicus [8] = species on record: Rattus norvegicus; assay: Compound was tested for in vitro nitric oxide release in the presence of rat serum at 1 h; format: functional
Method in brief: (§6)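 Compound (1 × 10⁻² M stock) was mixed 1:9 with filtered rat serum. It was incubated at 37 °C for 1 or 16 h with 0.2 U/mL Aspergillus nitrate reductase, 50 mM HEPES, 5 μM FAD and 0.1 mM NADPH. Leftover NADPH was removed with lactate dehydrogenase plus pyruvate over 10 min. Griess reagent was added and A540 read after 10 min at 25 °C. % NO release came from a nitrite standard curve, n = 3.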

Rattus norvegicus [9] = species on record: Rattus norvegicus; assay: Compound was tested for in vitro nitric oxide release in the presence of rat serum at 16 h; format: functional; method in brief: as §6
Coxsackievirus B4 = assay: Antiviral activity against coxsackie B4 virus; format: functional, organism-based; settings: Enterovirus B
Human respirovirus 3 = assay: Antiviral activity against parainfluenza-3 virus; format: functional, organism-based
Vaccinia virus = assay: Inhibitory activity against vaccinia virus; format: functional, organism-based; settings: Orthopoxvirus vaccinia
Sindbis virus = assay: Antiviral activity against sindbus virus; format: functional, organism-based
[10] = tested on: Respiratory syncytial virus; assay: Antiviral activity against respiratory syncytial virus in Hela cell cultures; format: functional, organism-based; settings: human respiratory syncytial virus
[11] = tested on: Mammalian orthoreovirus 1; assay: Antiviral activity against reovirus-1; format: functional, organism-based
Punta Toro virus = assay: as §5; format: functional, organism-based
[12] = Compound was tested for in vitro nitric oxide release in the presence of 18 mM L-cysteine at 16h; format: functional; method in brief: as §4
Human alphaherpesvirus 1 [13] = assay: Inhibitory activity against HSV-1; format: functional, organism-based
Human alphaherpesvirus 2 [14] = assay: Inhibitory activity against HSV-2; format: functional, organism-based

| Compound | CC50 (KBALB cell line) [µM] | CC50 (KBALB-STK) [µM] | CC50 (143B [2]) [µM] | CC50 (143B [3]) [µM] | NO release [6] [%] | NO release [7] [%] | NO release (Rattus norvegicus [8]) [%] | NO release (Rattus norvegicus [9]) [%] | also measured |
| --- | --- | --- | --- | --- | --- | --- | --- | --- | --- |
| Cc1cn([C@H]2C[C@H](O)[C@@H](CO)O2)c(=O)[nH]c1=O [DOXRIBTIMINE] | 95 | 100 | – | – | – | – | – | – | CC50 [1]: 130 µM |
| O=c1[nH]c(=O)n([C@H]2C[C@H](O[N+](=O)[O-])[C@@H](CO)O2)cc1I | 240 | 260 | 580 | 410 | 3.9 | 37.6 | 12.3 | 13.2 | CC50 (EMT6): 23 µM; IC50 (Human alphaherpesvirus 1 [4]): 48 µg/mL (≈ 120 µM); IC50 (Human alphaherpesvirus 2 [5]): 48 µg/mL (≈ 120 µM); IC50 (Monkey): > 80 µg/mL; IC50 (Coxsackievirus B4): > 80 µg/mL; IC50 (Human respirovirus 3): > 80 µg/mL; IC50 (Vaccinia virus): 48 µg/mL (≈ 120 µM); IC50 (Sindbis virus): > 80 µg/mL; IC50 [10]: > 80 µg/mL; IC50 [11]: > 80 µg/mL |
| O=c1[nH]c(=O)n([C@H]2C[C@H](O)[C@@H](CO[N+](=O)[O-])O2)cc1I | 340 | 250 | 340 | 21 | 3.7 | 36.4 | 3.9 | 4.7 | – |
| O=c1[nH]c(=O)n([C@H]2C[C@H](O[N+](=O)[O-])[C@@H](CO)O2)cc1F | 8 | 3.5 | 2.4 | 74 | 0 | 3.8 | 4 | 6.6 | CC50 [1]: 6.2 µM; IC50 (Coxsackievirus B4): > 80 µg/mL; IC50 (Human respirovirus 3): > 80 µg/mL; IC50 (Punta Toro virus): > 80 µg/mL; IC50 (Sindbis virus): > 80 µg/mL; IC50 [10]: > 80 µg/mL; IC50 [11]: > 80 µg/mL |
| O=c1[nH]c(=O)n([C@H]2C[C@H](O)[C@@H](CO)O2)cc1I [IDOXURIDINE] | 97 | 10 | 7000 | 7400 | – | – | – | – | CC50 [1]: 380 µM |
| O=[N+]([O-])O[C@H]1CO[C@H]2[C@@H]1OC[C@H]2O[N+](=O)[O-] [ISOSORBIDE DINITRATE] | 970 | 650 | 600 | 700 | 3.5 | 24 | 1.9 | 2.6 | – |
| O=c1[nH]c(=O)n([C@H]2C[C@H](O)[C@@H](CO)O2)cc1F [FLOXURIDINE] | – | – | 90 | 100 | – | – | – | – | – |
| O=c1ccn([C@H]2C[C@H](O[N+](=O)[O-])[C@@H](CO)O2)c(=O)[nH]1 | – | – | – | 850 | 4.9 | – | 7.7 | 9 | IC50 (Monkey): > 80 µg/mL; IC50 (Coxsackievirus B4): > 80 µg/mL; IC50 (Human respirovirus 3): > 80 µg/mL; IC50 (Sindbis virus): > 80 µg/mL; IC50 [10]: > 80 µg/mL; IC50 [11]: > 80 µg/mL |
| Nc1nc(=O)n([C@H]2C[C@H](O[N+](=O)[O-])[C@@H](CO)O2)cc1I | 1000 | 250 | 200 | 200 | 4 | 47.2 | 12.5 | 17.6 | CC50 (EMT6): 340 µM |
| Cc1cn([C@H]2C[C@H](O[N+](=O)[O-])[C@@H](CO)O2)c(=O)[nH]c1=O | 1000 | 7000 | – | – | 4.9 | 53.6 | 7.4 | 7.4 | IC50 (Coxsackievirus B4): > 80 µg/mL; IC50 (Human respirovirus 3): > 80 µg/mL; IC50 (Punta Toro virus): > 80 µg/mL; IC50 (Sindbis virus): > 80 µg/mL; IC50 [10]: > 80 µg/mL; IC50 [11]: > 80 µg/mL |
| Nc1ccn([C@H]2C[C@H](O[N+](=O)[O-])[C@@H](CO)O2)c(=O)n1 | – | – | – | 200 | 1.5 | 17.1 | 18.8 | 20.2 | – |
| Cc1cn([C@H]2C[C@H](O[N+](=O)[O-])[C@@H](CO)O2)c(=O)nc1N | – | – | – | 1000 | 3.8 | 50.3 | 47.1 | 59.5 | – |
| O=c1ccn([C@H]2C[C@H](O)[C@@H](CO[N+](=O)[O-])O2)c(=O)[nH]1 | 1000 | – | – | – | 5.4 | 59.9 | 2.9 | 4.4 | – |
| Cc1cn([C@H]2C[C@H](O)[C@@H](CO[N+](=O)[O-])O2)c(=O)[nH]c1=O | – | 300 | – | – | 5 | – | 3.6 | 4.8 | NO release [12]: 59.8% |
| O=c1[nH]c(=O)n([C@H]2C[C@H](O)[C@@H](CO)O2)cc1/C=C/I | – | – | – | – | – | – | – | – | IC50 (Human alphaherpesvirus 1 [13]): 0.0051 µg/mL (≈ 0.0134 µM); IC50 (Human alphaherpesvirus 2 [14]): 80 µg/mL (≈ 210 µM); IC50 (Vaccinia virus): 2.3 µg/mL (≈ 6.05 µM) |
